Experimental data: ChEMBL document CHEMBL4339193, “Phenotypic Screening-Based Identification of 3,4-Disubstituted Piperidine Derivatives as Macrophage M2 Polarization Modulators: An Opportunity for Treating Multiple Sclerosis” (J Med Chem, 2019)
Active and inactive are the calls of the source. The calls are words filed in the database; no cut-off is given here.

Columns and labels:
Mus musculus [1] = experiment: (§1) Antiinflammatory activity in C57BL/6J mouse model of MOG (35 to 55 residues)/pertussis toxin/complete Freund's adjuvant-induced experimental allergic encephalomyelitis assessed as effect on dendritic cell population in draining lymph nodes by measuring change in CD11c level at 200 mg/kg, ig administered daily starting from 7 days post-immunization measured after 13 to 19 days post-immunization by flow cytometry analysis; type: functional, organism-based
Summary of the method: (§2)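 MOG35-55/CFA EAE mice were dosed daily in saline from day 7 and sampled between days 13 and 19. Spleens and dLNs were mechanically dissociated to single cells. CNS cells came from collagenase IV digestion and a 70%/30% Percoll gradient. Cells were surface-stained with fluorochrome antibodies, including CD4, CD11b, CD11c and MHC-II, and analysed by flow cytometry.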

Mus musculus [2] = experiment: as §1, with “spleen” for “draining lymph nodes”; type: functional, organism-based; summary of the method: as §2
Mus musculus [3] = experiment: (§3) Antiinflammatory activity in C57BL/6J mouse model of MOG (35 to 55 residues)/pertussis toxin/complete Freund's adjuvant-induced experimental allergic encephalomyelitis assessed as reduction in infiltration in spinal cord at 200 mg/kg, ig administered daily starting from 7 days post-immunization measured after 14 days post-immunization by H and E staining based microscopic analysis; type: functional, organism-based
Summary of the method: (§4)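 EAE mice dosed daily in saline from day 7 were perfused with PBS and fixed in 4% PFA on day 14; spinal cords were taken. For LFB, frozen OCT sections sat 3 h in 0.1% Luxol Fast Blue at 56-60°C, were differentiated in 0.05% lithium carbonate for 10-12 s, cleared in 70% ethanol, dehydrated and mounted. For H&E, paraffin sections were stained to assess inflammation.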

Mus musculus [4] = experiment: as §3, with “LFB” for “H and E”; type: functional, organism-based; summary of the method: as §4
BMDM [5] = experiment: Inhibition of LPS-induced M1 polarization in C57BL/6J mouse BMDM cells assessed as down regulation of CD86 mRNA expression at 300 nM measured after 24 hrs by qRT-PCR analysis; type: functional, cell-based
Summary of the method: (§5)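 BMDMs pre-incubated 24 h with 50 ng/ml LPS to induce M1, then treated 24 h with 300 nM compound. Total RNA extracted with Trizol; Mcp1, Inos and Cd86 mRNA measured by qRT-PCR. Mean ± SEM.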

BMDM [6] = experiment: Inhibition of LPS-induced M1 polarization in C57BL/6J mouse BMDM cells assessed as down regulation of Inos mRNA expression at 300 nM measured after 24 hrs by qRT-PCR analysis; type: functional, cell-based; summary of the method: as §5
BMDM [7] = experiment: Modulation of M2 polarization in C57BL/6J mouse BMDM cells assessed as up regulation of Mrc1 mRNA expression at 300 nM measured after 24 hrs by qRT-PCR analysis; type: functional, cell-based
Summary of the method: (§6)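 BMDMs treated 24 h with 300 nM compound at 37 °C, 5% CO2. Trizol RNA extraction, then qRT-PCR for Arg1, Mrc1 and Fizz1 mRNA. Mean ± SEM.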

BMDM [8] = experiment: Modulation of M2 polarization in C57BL/6J mouse BMDM cells assessed as up regulation of Arg1 mRNA expression at 300 nM measured after 24 hrs by qRT-PCR analysis; type: functional, cell-based; summary of the method: as §6
RAW264.7 [9] = experiment: Inhibition of M1 polarization in mouse RAW264.7 cells assessed as down regulation of IL6 mRNA expression at 300 nM measured after 24 hrs by qRT-PCR analysis; type: functional, cell-based
RAW264.7 [10] = experiment: Inhibition of M1 polarization in mouse RAW264.7 cells assessed as down regulation of CD80 mRNA expression at 300 nM measured after 24 hrs by qRT-PCR analysis; type: functional, cell-based
RAW264.7 [11] = experiment: Modulation of M2 polarization in mouse RAW264.7 cells assessed as up regulation of CCR7 mRNA expression at 300 nM measured after 24 hrs by qRT-PCR analysis; type: functional, cell-based
[12] = AUC (0 to infinity) in Sprague-Dawley rat at 50 mg/kg, po administered as single dose via gavage by LC/MS analysis; type: ADME, organism-based; parameters: dose 50 mg/kg, time infinity, route oral; settings: in vivo
Summary of the method: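 Single dose in rats; venous blood (100 µL) drawn at 0, 0.5, 1, 2, 4, 8 and 12 h, plasma separated by centrifugation and held at -20 °C. Compound measured by LC/MS; Cmax, Tmax, t1/2 and AUC derived from the concentration–time data.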

RAW264.7 [13] = experiment: Inhibition of LPS-induced M1 polarization in mouse RAW264.7 cells assessed as down regulation of Mcp1 mRNA expression at 300 nM measured after 24 hrs by qRT-PCR analysis relative to control; type: functional, cell-based
Summary of the method: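 RAW264.7 cells pre-treated with LPS (50 ng/ml) for 24 h, then given 300 nM compound for 24 h. Mcp1 mRNA quantified by qRT-PCR relative to control. Mean ± SEM.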

RAW264.7 [14] = experiment: Modulation of M2 polarization in mouse RAW264.7 cells assessed as change in Arg1 mRNA expression at 300 nM measured after 24 hrs by qRT-PCR analysis relative to control; type: functional
Summary of the method: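 RAW264.7 cells (DMEM, 10% FBS) given 300 nM compound for 24 h; IL-4 20 ng/ml as positive control. Arg1 mRNA measured by qRT-PCR; fold change = expression in dosed group / expression in untreated control.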

Mus musculus [15] = experiment: as §1, with “Treg” for “dendritic”, “spleen” for “draining lymph nodes”, “CD4” for “CD11c”; type: functional, organism-based; summary of the method: as §2
BMDM [16] = experiment: Antiinflammatory activity in LPS-induced C57BL/6J mouse BMDM cells assessed as suppression of M1 macrophage-stimulated Th1 cell population by measuring decrease in IFNgamma level at 300 nM measured after 48 hrs by ELISA; type: functional, cell-based
Summary of the method: (§7)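 Supernatant collected from the 72 h coculture of CFSE-labelled naïve CD4+ T cells (anti-CD3/anti-CD28, 500 ng/ml each, 1:1) with BMDMs pretreated 48 h with 50 ng/ml LPS plus 300 nM compound. IFN-γ or IL-17A quantified by ELISA. Mean ± SEM, at least three independent experiments.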

BMDM [17] = experiment: Antiinflammatory activity in LPS-induced C57BL/6J mouse BMDM cells assessed as suppression of M1 macrophage-stimulated Th17 cell population by measuring decrease in Il17 level at 300 nM measured after 48 hrs by ELISA; type: functional, cell-based; summary of the method: as §7

Cl.Cn1ncc(Cl)c1-c1ccc(C(=O)N[C@@H]2CNCC[C@H]2c2cccc(F)c2)cc1
Activity (Mus musculus [1]): inactive | Activity (Mus musculus [2]): inactive | Activity (Mus musculus [3]): Active | Activity (Mus musculus [4]): Active | inhibition (BMDM [5]): Active | inhibition (BMDM [6]): Active | Activity (BMDM [7]): Active | Activity (BMDM [8]): Active | inhibition (RAW264.7 [9]): Active | inhibition (RAW264.7 [10]): Active | Activity (RAW264.7 [11]): Active | AUC(0-inf) [12]: 4740 ng·h/mL | inhibition (RAW264.7 [13]): Active | fold change (FC) (RAW264.7 [14]): 13.97 | Activity (Mus musculus [15]): inactive | Activity (BMDM [16]): Active | Activity (BMDM [17]): Active
